Assay results from different studies.
Compare with care: the assays were run in different laboratories.
Target: Serine/threonine-protein kinase SIK2 (SIK2, Homo sapiens, UniProt Q9H0K1)

Nc1ncnc2occ(-c3ccc(NC(=O)Nc4cc(C(F)(F)F)ccc4F)cc3)c12 gave a remaining signal of 57% (cell-free assay, inhibitor; 20 µM).
COc1cc(Nc2c(C#N)cnc3cc(OCCCN4CCN(C)CC4)c(OC)cc23)c(Cl)cc1Cl gave a remaining signal of 1.93% (cell-free assay; 0.5 µM).
Cc1nc(C2CCN(C(=O)c3ccc(OC(F)(F)F)cc3N)CC2)c2ncc(N3CCN(C)CC3)cc2n1 has a remaining binding of 100% (cell-free assay, competition with immobilised ligand; 1 µM).
The inhibition of COc1cc(-c2cc(-c3ccc(N4CCNCC4)cc3)cnc2N)cc(OC)c1OC is reported as 82% (enzyme activity, inhibitor; 1 µM).
With CN([C@@H]1CCc2c(CC(=O)O)c3cc(S(C)(=O)=O)ccc3n2C1)S(=O)(=O)c1ccc(F)cc1 the remaining binding was 93% (cell-free assay, competition with immobilised ligand; 1 µM).
CCN(CC)CCNC(=O)c1c(C)[nH]c(/C=C2\C(=O)Nc3ccc(F)cc32)c1C has a remaining signal of 27.8% (cell-free assay; 0.5 µM).
O=C(Nc1cccnn1)N1CCC(=Cc2cccc(Oc3ccc(C(F)(F)F)cn3)c2)CC1 gave a remaining binding of 100% (cell-free assay, competition with immobilised ligand; 1 µM).
Cc1sc(C(=O)NC2COC2)cc1-n1cc(NC(=O)Nc2c(F)cccc2Cl)cn1 has a remaining activity of 89.8% (enzyme activity, inhibitor; 10 µM).
CC(C)(C)c1nc2c(s1)c1nc(N)ncc1c1ccc(NS(=O)(=O)c3c(F)cccc3F)c(F)c12 has a remaining activity of 101% (enzyme activity, inhibitor, radiometric; 1 µM).
The inhibition of COc1cc2ncnc(Nc3ccc(Oc4ccccc4)cc3C)c2cc1OC is reported as 3% (enzyme activity, inhibitor; 1 µM).
Cc1nccc(COC(=O)N2C[C@@H]3[C@@H](CNC(=O)c4ccc5[nH]nnc5c4)[C@@H]3C2)n1 gave a remaining binding of 92% (cell-free assay, competition with immobilised ligand; 1 µM).
For CCCS(=O)(=O)Nc1ccc(F)c(C(=O)c2c[nH]c3ncc(-c4ccc(Cl)cc4)cc23)c1F, the inhibition was less than 10% (enzyme activity, inhibitor; 1 µM).
COc1cc(Nc2cnc(C#N)c(O[C@H](C)CN(C)C)n2)ncc1-c1cnn(C)c1 has a remaining activity of 80% (enzyme activity, inhibitor, radiometric; 1 µM).
For FC(F)(F)Oc1cccc(-c2cnc3ccc(-c4ccncc4)nn23)c1, the activity vs control was 68% (enzyme activity, inhibitor, radiometric; 1 µM).
The remaining binding of O=C1CCc2cc(Nc3cc(OC4CCOCC4)c([N+](=O)[O-])cc3Cl)ccc2N1 is reported as 100% (cell-free assay, competition with immobilised ligand; 1 µM).
With C[S+]([O-])c1ccc(-c2nc(-c3ccncc3)c(-c3ccc(F)cc3)[nH]2)cc1 (stereo not drawn) the remaining signal was 82.1% (cell-free assay; 0.5 µM).
CC(=O)C1=C(C)N(c2cccc(C(F)(F)F)c2)C(=O)N[C@@H]1c1ccc(C#N)nc1 gave a remaining binding of 87.8% (cell-free assay, competition with immobilised ligand; 1 µM).
For CC/C(=N\NC(=O)NCc1cccc(O)c1)c1ccc(O)c(C)c1O, the inhibition was -5.5% (enzyme activity, inhibitor; 0.1 µM).
